# Compound activity (PubChem)
# Vif inh = HIV Vif inhibition; HEK293T cells, Vif self-association by quenched fluorescence, imaging, 24 h; inhibition, % at 7.49 µM; 340,000 tested, 0.35% active; in the data active = inhibition above about 50%, passing the limit was not always enough; inconclusive = no clear call, values can overlap the other calls; inactive = below about 31%
# CAL PDZ FP-1 = inhibitors of human CAL PDZ peptide binding | AID 602252 | Q9HD26 | 300,000 tested, 0.92% active | inhibition, % at 24.9 µM | purified CAL PDZ, TMR-peptide fluorescence polarization, 1 h;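 active = mean inhibition of at least 30% with at least half of replicates also reaching 30%; inconclusive = no clear call, values can overlap the other calls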;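 also: 0% = DMSO neutral control and 100% = excess unlabeled competitor peptide PRC23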
# CAL PDZ FP-2 = human CAL PDZ-peptide interaction inhibition | Q9HD26 | purified CAL PDZ, TMR-peptide fluorescence polarization, 1 h | inhibition, % at 20 µM | 330,000 tested, 0.02% active;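 active = highest replicate inhibition of at least 40%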;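 also: plate controls were DMSO neutral control wells for no effect and unlabeled competitor peptide control wells for full effect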
#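 Assay system – tagged CAL PDZ protein CerCALP, purified · Timing – 1 h at RT · Compound – single point, 20 µM · Measured by – fluorescence polarization from S- and P-plane intensities, G-factor corrected · Evaluation – inhibition from polarization loss · Probe or stimulus – TMR reporter peptide T*-PRC34 · Buffer or medium – pH 7.4 phosphate-saline buffer, reducing agent, detergent, IgG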
# PvdQ inh = P. aeruginosa PvdQ acylase inhibition. purified PvdQ acylase, fluorescence plate reader. 340,000 tested, 0.063% active. inhibition, % at 10 µM; in the data active = inhibition above about 30%, passing the limit was not always enough; inconclusive = no clear call, values can overlap the other calls;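 also: 0% = vehicle neutral wells and 100% = reference inhibitor wells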
# CDK5 p35 inh = inhibitors of human CDK5/p35 kinase; Recombinant CDK5/p35, ADP-Glo luminescence, 60 min; inhibition, % at 10 µM; 330,000 tested, 0.01% active;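 active = highest replicate inhibition of at least 50% and at least 75% of replicates reaching 50%; inconclusive = only one of the two criteria met; inactive = both criteria failed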;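 also: plate controls were DMSO neutral control for no effect and GW8510 at 10 µM for full effect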
# Target sequence (Q00535 whole entry, looked up): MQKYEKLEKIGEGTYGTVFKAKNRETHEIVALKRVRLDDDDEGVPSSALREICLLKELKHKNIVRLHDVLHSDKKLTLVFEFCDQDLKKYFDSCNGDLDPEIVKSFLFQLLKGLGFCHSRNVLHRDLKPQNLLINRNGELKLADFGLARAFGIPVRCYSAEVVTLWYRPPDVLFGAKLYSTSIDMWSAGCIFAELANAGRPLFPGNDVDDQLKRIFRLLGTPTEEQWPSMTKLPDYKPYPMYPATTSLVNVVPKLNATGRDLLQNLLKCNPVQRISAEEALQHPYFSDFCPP
# Target sequence (Q15078 whole entry, looked up): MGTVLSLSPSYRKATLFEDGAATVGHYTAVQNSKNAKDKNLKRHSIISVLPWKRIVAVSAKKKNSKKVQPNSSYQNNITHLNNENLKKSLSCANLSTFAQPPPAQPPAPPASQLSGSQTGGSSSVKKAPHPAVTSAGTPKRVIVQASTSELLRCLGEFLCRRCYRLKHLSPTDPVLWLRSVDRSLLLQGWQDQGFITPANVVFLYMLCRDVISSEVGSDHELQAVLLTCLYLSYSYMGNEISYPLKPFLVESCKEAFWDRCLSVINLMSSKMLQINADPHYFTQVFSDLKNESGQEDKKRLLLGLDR
# N-glyco inh = N-linked glycosylation inhibition. D54 ERlucT glycosylation luciferase reporter, 24 h; percent of 100 nM tunicamycin response. reporter increase, % at 12.5 µM. 360,000 tested, 0.23% active. AID 588692;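 active = mean luciferase reporter signal, scaled so untreated is 0 and the glycosylation-blocking control 100, at or above a set limit in every replicate; inconclusive = mean reaches the limit but not every replicate does; inactive = mean below the limit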;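 also: luciferase carries N-glycosylation sites so blocking glycosylation raises the light; 0% = median of neutral control wells and 100% = median of 100 nM tunicamycin wells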
# An asterisk follows results filed as active; ? = inconclusive; · = no result given; + = active, no number. A selection: hits, their analogues and other compounds. The true share with any hit is near 1.4%.
SMILES,Vif inh,CAL PDZ FP-1,CAL PDZ FP-2,PvdQ inh,CDK5 p35 inh,N-glyco inh
CCOCc1nnc(NC(=O)C2CC(=O)N(CCc3ccc(F)cc3)C2)s1 (stereo unspecified),10,-5,-3,-8,-2,1
O=C(NNC(=O)C1CC1)c1ccc(F)cc1F,2,-6,0,7,1,2
CN(C)c1ccc(CNC(=O)CCS(=O)(=O)c2ccc3c(c2)oc(=O)n3C)cc1,-2,63*,-1,-12,0,0
COC(=O)c1ccc(NC(=O)c2sc3nc(-c4ccccc4)cn3c2C)cc1,-3,·,0,-11,1,-7
CC1CCN(C(=O)CSc2nnc(CNC(=O)c3ccc(S(=O)(=O)N(C)C)cc3)o2)CC1,-5,55*,0,-5,1,1
Cc1cc(C)n(Cc2ccc(C(=O)O)cc2)n1,6,-3,-2,2,0,1
CS(=O)(=O)Nc1ccccc1-c1ccc2nccn2c1,21,·,·,·,·,2
Cc1cc(F)ccc1-c1cc(C(=O)NCc2cccc(C(F)(F)F)c2)[nH]n1,17,·,·,·,·,2
Cc1cc2nc(SC(C)C(=O)O)[nH]c2cc1C (stereo unspecified),-1,+,-3,-15,0,2
Cc1ccc(NC(=O)COC(=O)c2cc(Cl)ccc2[N+](=O)[O-])cc1,10,-2,-2,-6,0,1
O=C(CCN1C(=O)C2CC=CCC2C1=O)NC1CCCCC1 (stereo unspecified),-5,2,-1,-7,1,1
CCOC(=O)/C=C(\C)Sc1cc(=O)oc2ccccc12,-3,-6,-2,49*,3,25*
O=C(Nc1ccc(Cl)cc1)c1ccc(Br)cc1F,-6,-9,-1,-10,2,-7
O=C(CSc1nnc(-c2ccccc2F)n1C1CCCCC1)N1CCCC1,-11,6,-2,-2,-1,-1
COc1ccc(CC(=O)Nc2ccc(S(=O)(=O)N3CCN(C)CC3)cc2)cc1,25,-5,0,-13,0,-1
O=C(CSc1nnc(-c2ccc(Cl)cc2Cl)n1C1CCCCC1)N1CCCC1,-15,53*,-1,-3,1,1
Cc1cc(=O)c(C(=O)O)nn1-c1cccc(C(F)(F)F)c1,5,73*,0,-4,0,2
CCc1cccc(CC)c1-n1c(SCC(=O)N2CCc3ccccc32)nc(O)cc1=O,7,1,0,-9,1,-1
CCc1ccc(Oc2ncnc(N)c2[N+](=O)[O-])cc1,-1,67*,-2,-5,0,6
c1ccc(-c2noc(CC3CCCCC3)n2)cc1,10,40*,-1,-11,-1,-2
Cc1ccccc1C(=O)c1ccccc1C(=O)c1ccccc1,-8,86*,0,-8,0,0
CC(C)C(NC(=O)c1ccccc1NC(=O)C(C)(C)C)C(=O)N1CCOCC1 (stereo unspecified),69*,-6,1,-10,0,2
O=C(NNC(=O)c1n[nH]c(=O)c2ccccc12)c1ccc(Br)cc1,-1,109*,-1,-9,-4,0
N#Cc1c(-c2ccccc2)nc(SCC(=O)Nc2ccc(OC(F)(F)Cl)cc2)[nH]c1=O,·,-8,-2,-12,-2,1
Cc1cc(C)cc(NS(=O)(=O)c2c(C)[nH]c(=O)[nH]c2=O)c1,0,3,0,-10,0,1
SMILES,Vif inh,CAL PDZ FP-1,CAL PDZ FP-2,PvdQ inh,CDK5 p35 inh,N-glyco inh
O=C(NCc1nnc(SCC(=O)N2CCCC2)o1)c1c(F)cccc1Cl,12,-4,-3,-15,0,1
CC(C)(C)OC(=O)N1CCC(C(=O)Nc2cccc(C(=O)NCc3ccccc3)c2)CC1,·,-7,-1,-17,-1,0
Cn1c(CC(=O)Nc2ccccc2F)nnc1SCC(=O)N1CCOCC1,7,2,12,-22,1,3
Cc1cccc(N2CCN(C(=O)c3ccc4c(c3)NC(=O)C(CSCc3cccc(F)c3)N4)CC2C)c1 (stereo unspecified),61*,-4,-1,-9,1,1
Cc1ccc(NC(=O)CN2C(=O)S/C(=C\c3ccccn3)C2=O)cc1,4,85*,-1,-16,-4,0
COc1ccc(Cc2c(C(C)(C)C)nc3c(C)cc(Br)cn23)c(C)c1,-6,·,·,·,·,-2
COc1ccc(NS(=O)(=O)c2cc(NC(=O)c3cnccn3)ccc2OC)cc1Br,0,71*,-1,-17,1,3
CCOc1ccc2c(C)c(C(=O)O)oc2c1OCC,55*,-1,-1,9,1,2
COc1ccc(NC(=O)CCC(=O)N/N=C/c2cn(C)nc2C)cc1,54*,·,0,4,-1,1
CCCC(=O)Nc1cc(S(=O)(=O)N2CCOCC2)ccc1N1CCCCC1,3,·,0,-12,-2,0
C=CCc1ccc(OCCCCN2CC(C)OC(C)C2)c(OC)c1 (stereo unspecified),-6,58*,-1,-10,1,-2
COc1ccc(CN2CCCC(C(=O)c3cccc(OC(C)C)c3)C2)cc1Cn1cccn1 (stereo unspecified),-13,4,0,33*,2,-2
Cc1cc(C(C)(C)C)cc(CN2CCN(S(=O)(=O)c3cccs3)CC2)c1O,-4,·,·,·,·,-9
N/C(=N\OC(=O)Cc1ccccc1[N+](=O)[O-])c1cccnc1,-9,77*,·,-16,0,1
O=C(Nc1nc2c(Br)cc(Br)cc2c(=O)s1)C1CCC1,6,37*,-1,-17,0,3
CCN1CC2=C(OC(N)=C(C#N)C2c2cccs2)/C(=C/c2cccs2)C1 (stereo unspecified),5,43*,0,-10,0,-4
CCOCCCNC(=O)c1ccc(OC(C)=O)cc1,·,37*,-1,-9,1,2
CC(=O)Nc1ccc(S(=O)(=O)N2CCCCC2C(=O)O)cc1 (stereo unspecified),10,-4,-2,1,1,0
CC(=O)Nc1sc(NC(=O)c2ccc(C)cc2)nc1-c1cccs1,11,73*,·,-17,-1,10
CCOC(=O)C1(C)CCCCCN1C(=O)c1ccc(C(=O)OC)cc1 (stereo unspecified),11,·,·,·,·,4
Cc1ccc(-n2nc3c(N4CCC(C(=O)NCCc5ccccc5C)CC4)nnc(C)c3c2C)cc1,54*,-2,-1,5,-1,-17
COc1ccccc1OCC(=O)N/N=C/C=C/c1ccc([N+](=O)[O-])o1,0,-2,-2,-10,-1,58*
CCC(=O)c1ccc(OCC(O)CNC2CCCC2)cc1 (stereo unspecified),-2,-2,-1,-12,0,-2
COc1ccc(/C=N/NC(=O)c2cccc(O)c2)cc1Cn1nc(C)c([N+](=O)[O-])c1C,-14,53*,-2,-10,0,7
CN(Cc1ccccc1)C(=O)CCN1C(=O)c2cccc([N+](=O)[O-])c2C1=O,-1,·,·,·,·,3
